# Measurements taken from ChEMBL document CHEMBL1158601, “Discovery of a novel series of CXCR3 antagonists” (Bioorg Med Chem Lett, 2010).
# Active and inactive are the calls of the source. The rule behind the calls is not given here.
# Assays:
# [1] = target: T1, C-X-C chemokine receptor type 5 (Homo sapiens) (UniProt P32302); assay: Antagonist activity at human CXCR5 expressed in mouse L1.2 cells assessed as inhibition of CXCL13-induced chemotaxis up to 10 uM after 4 hrs; assay type: functional, cell-based
# T1 sequence (whole entry): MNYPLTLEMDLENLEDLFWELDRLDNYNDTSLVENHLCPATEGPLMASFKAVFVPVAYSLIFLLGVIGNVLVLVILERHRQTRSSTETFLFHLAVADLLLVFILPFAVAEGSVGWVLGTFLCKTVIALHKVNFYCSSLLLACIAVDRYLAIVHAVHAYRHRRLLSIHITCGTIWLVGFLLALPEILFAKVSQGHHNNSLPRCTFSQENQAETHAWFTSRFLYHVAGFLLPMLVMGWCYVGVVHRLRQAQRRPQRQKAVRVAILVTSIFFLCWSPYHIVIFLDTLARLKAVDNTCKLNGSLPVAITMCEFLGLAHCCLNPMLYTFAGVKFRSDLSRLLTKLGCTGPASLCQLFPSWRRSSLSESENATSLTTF
# Outline: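 Counter-screen chemotaxis: CXCR5-overexpressing L1.2 cells stimulated with CXCL13, test compounds up to 10 µM.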
# [2] = Aqueous solubility at pH 7.4; assay type: physicochemical; conditions: buffer
# Outline: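 Aqueous solubility measured at pH 7.4.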
# [3] = Intrinsic clearance in human liver microsomes assessed per mg of protein; assay type: ADME, Microsome
# Outline: (§1)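 Intrinsic clearance from stability in human and rat liver microsomes, expressed as µL/min/mg protein.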
# [4] = Intrinsic clearance in rat liver microsomes assessed per mg of protein; assay type: ADME, Microsome; outline: as §1
# [5] = Apparent permeability across human Caco-2 cells; assay type: ADME, cell-based
# [6] = target: T2, C-X-C chemokine receptor type 3 (Homo sapiens) (UniProt P49682); assay: Antagonist activity at CXCR3 assessed as inhibition of ITAC-induced GTPgammaS binding; assay type: functional
# T2 sequence (whole entry): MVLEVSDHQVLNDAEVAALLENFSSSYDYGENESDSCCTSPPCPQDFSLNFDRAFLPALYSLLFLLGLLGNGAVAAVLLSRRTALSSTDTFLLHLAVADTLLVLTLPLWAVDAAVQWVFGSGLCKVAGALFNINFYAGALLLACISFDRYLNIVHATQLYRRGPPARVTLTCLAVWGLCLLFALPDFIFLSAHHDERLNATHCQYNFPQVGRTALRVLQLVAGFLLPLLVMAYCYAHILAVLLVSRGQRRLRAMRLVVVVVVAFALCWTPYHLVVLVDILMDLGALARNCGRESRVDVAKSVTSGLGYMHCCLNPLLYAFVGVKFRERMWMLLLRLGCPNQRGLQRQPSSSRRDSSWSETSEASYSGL
# [7] = target: T3, C-X-C chemokine receptor type 3 (Homo sapiens, UniProt P49682); assay: Displacement of labeled IP10 from CXCR3
# T3 sequence (P49682 whole entry): T2 sequence (whole entry)
# [8] = Lipophilicity, log P of the compound; assay type: physicochemical; conditions: octanol/water
# [9] = Chemical stability at pH 1; assay type: physicochemical; conditions: buffer
# [10] = target: T2, C-X-C chemokine receptor type 3 (Homo sapiens); assay: Antagonist activity at CXCR3 assessed as inhibition of IP10-induced GTPgammaS binding; assay type: functional
# [11] = target: T3, C-X-C chemokine receptor type 3; assay: Displacement of labeled ITAC from CXCR3
# [12] = Nephelometric kinetic solubility in PBS; assay type: physicochemical
# [13] = target: T2, C-X-C chemokine receptor type 3 (Homo sapiens); assay: Antagonist activity at human CXCR3 expressed in mouse L1.2 cells assessed as inhibition of ITAC-induced chemotaxis after 4 hrs; assay type: functional, cell-based
# [14] = Clearance in mouse at 0.2 mg/kg, iv; assay type: ADME, organism-based; parameters: dose 0.2 mg/kg, route intravenous; conditions: in vivo
# [15] = Volume of distribution at steady state in mouse at 0.2 mg/kg, iv; assay type: ADME, organism-based; parameters: dose 0.2 mg/kg, route intravenous; conditions: in vivo, read-out: Vdss
# [16] = Half life in mouse at 10 mg/kg, po; assay type: ADME, organism-based; parameters: dose 10 mg/kg, route oral; conditions: in vivo
# [17] = Intrinsic clearance in mouse liver microsomes assessed per mg of protein; assay type: ADME, Microsome
# [18] = Bioavailability in mouse at 10 mg/kg, po; assay type: ADME, organism-based; conditions: in vivo
# Mus musculus = assay: Clearance in mouse assessed as liver blood flow at 0.2 mg/kg, iv; assay type: ADME, organism-based; parameters: dose 0.2 mg/kg, route intravenous; conditions: in vivo
Activity [1],solubility [2] [µM],microsomal CLint [4] [µL/min/mg],Structure (SMILES),further results
inactive,< 10,–,COc1ccc(S(=O)(=O)N(Cc2ccccc2)Cc2ccc(C(=O)NCc3ccccc3)cc2)cc1,–
inactive,> 100,25,O=S(=O)(c1ccc(Cl)cc1)N(Cc1ccc(-c2nnn[nH]2)cc1)Cc1ccccn1,microsomal CLint [3]: < 10 µL/min/mg
inactive,< 10,–,O=C(NCC1CC1)c1ccc(CN(Cc2ccccc2F)S(=O)(=O)c2ccc(Cl)cc2)cc1,–
inactive,< 10,–,N#Cc1ccc(S(=O)(=O)N(Cc2ccc(C(=O)NCC3CC3)cc2)Cc2ccccn2)cc1,–
inactive,> 100,–,O=S(=O)(c1ccc(Cl)cc1)N(Cc1ccc(-c2nnn[nH]2)cc1)Cc1ccccc1F,–
inactive,> 100,–,O=S(=O)(c1ccc(Cl)cc1)N(Cc1ccc(F)cc1)Cc1ccc(-c2nnn[nH]2)cc1,–
inactive,> 100,–,O=S(=O)(c1ccc(Cl)cc1)N(Cc1ccc(Cl)cc1)Cc1ccc(-c2nnn[nH]2)cc1,–
inactive,> 100,–,O=S(=O)(c1ccc(Cl)cc1)N(Cc1ccc(-c2nnn[nH]2)c(F)c1)Cc1ccccn1,–
inactive,> 100,–,N#Cc1ccc(S(=O)(=O)N(Cc2ccc(-c3nnn[nH]3)cc2)Cc2ccccn2)cc1,–
inactive,< 10,–,O=C(NCC1CC1)c1ccc(CN(Cc2ccccc2)S(=O)(=O)c2ccc(OC(F)(F)F)cc2)cc1,–
inactive,–,–,O=S(=O)(c1ccc(Cl)cc1)N(Cc1ccc(-c2nnc(O)o2)cc1)Cc1ccccn1,–
inactive,< 10,–,O=C(NCC1CC1)c1ccc(CN(Cc2ccccc2)S(=O)(=O)c2ccc(Cl)cc2)cc1,–
inactive,> 100,67,N#Cc1ccc(S(=O)(=O)N(Cc2ccc(-c3nnn[nH]3)cc2)Cc2ccccc2F)cc1,–
inactive,> 100,–,COc1cccc(CN(Cc2ccc(-c3nnn[nH]3)cc2)S(=O)(=O)c2ccc(Cl)cc2)c1,–
inactive,–,–,COc1ccc(S(=O)(=O)N(Cc2ccccc2)Cc2ccc(C(=O)O)cc2)cc1,–
–,–,219,CC(=O)Nc1cccc(/C(C)=N\NC(=O)c2ccc(CN(Cc3ccccc3)S(=O)(=O)c3ccc(Cl)cc3)cc2)c1,Papp [5]: 0.1 ×10⁻⁶ cm/s; Activity [6]: 128 nM; Ki [7]: 348 nM; logP [8]: 4.8; Stability [9]: Unstable; Activity [10]: 99 nM; Ki [11]: 211 nM; solubility kinetic [12]: 11.9 µM; Activity [13]: 1810 nM; microsomal CLint [3]: 92 µL/min/mg
inactive,< 10,–,COc1ccc(S(=O)(=O)N(Cc2ccccc2)Cc2ccc(C(=O)NCC3CC3)cc2)cc1,–
inactive,> 100,–,COc1ccc(CN(Cc2ccc(-c3nnn[nH]3)cc2)S(=O)(=O)c2ccc(Cl)cc2)cc1,–
inactive,< 10,474,N#Cc1ccc(S(=O)(=O)N(Cc2ccc(C(=O)NC3(c4ccccc4)CC3)cc2)Cc2ccccn2)cc1,microsomal CLint [3]: 435 µL/min/mg
inactive,< 10,507,O=C(NC1(c2ccccc2)CC1)c1ccc(CN(Cc2ccccc2)S(=O)(=O)c2ccc(Cl)cc2)cc1,microsomal CLint [3]: 211 µL/min/mg

Activity [1],solubility [2] [µM],microsomal CLint [4] [µL/min/mg],Structure (SMILES),further results
inactive,< 10,–,O=C(NCC1CC1)c1ccc(CN(Cc2cccc(Cl)c2)S(=O)(=O)c2ccc(Cl)cc2)cc1,–
inactive,< 10,–,CCOc1ccc(S(=O)(=O)N(Cc2ccccc2)Cc2ccc(C(=O)NCC3CC3)cc2)cc1,–
inactive,< 10,–,O=C(NCc1cccs1)c1ccc(CN(Cc2ccccc2)S(=O)(=O)c2ccc(Cl)cc2)cc1,–
inactive,< 10,–,O=C(NCCc1cccc([N+](=O)[O-])c1)c1ccc(CN(Cc2ccccc2)S(=O)(=O)c2ccc(Cl)cc2)cc1,–
inactive,–,–,N#Cc1ccc(S(=O)(=O)N(Cc2ccc(C(=O)O)c(F)c2)Cc2ccccn2)cc1,–
inactive,< 10,538,O=C(NCC1CC1)c1ccc(CN(Cc2ccccn2)S(=O)(=O)c2ccc(Cl)cc2)cc1,microsomal CLint [3]: 265 µL/min/mg
inactive,> 100,–,CC(C)(C)c1nc(CCN(Cc2ccc(-c3nnn[nH]3)cc2)S(=O)(=O)c2ccc(Cl)cc2)no1,–
inactive,< 10,1700,O=C(NC[C@@H]1CCCO1)c1ccc(CN(Cc2ccccc2)S(=O)(=O)c2ccc(Cl)cc2)cc1,microsomal CLint [3]: 490 µL/min/mg
inactive,> 100,71,O=S(=O)(c1ccc(Cl)cc1)N(Cc1ccc(-c2nnn[nH]2)c(F)c1)Cc1ccccc1F,microsomal CLint [3]: < 10 µL/min/mg
inactive,< 10,–,O=C(NCc1cccc(Cl)c1)c1ccc(CN(Cc2ccccc2)S(=O)(=O)c2ccc(Cl)cc2)cc1,–
inactive,> 100,–,O=S(=O)(c1ccc(Cl)cc1)N(CCc1cc2ccccc2cn1)Cc1ccc(-c2nnn[nH]2)cc1,–
inactive,< 10,–,COc1ccc(S(=O)(=O)N(Cc2ccc(C(=O)NCC3CC3)cc2)Cc2cccnc2)cc1,–
inactive,< 10,1190,O=C(NCc1cccc(Cl)c1)c1ccc(CN(Cc2ccccn2)S(=O)(=O)c2ccc(Cl)cc2)cc1,microsomal CLint [3]: 583 µL/min/mg
inactive,> 100,–,CCOc1ccc(S(=O)(=O)N(Cc2ccc(-c3nnn[nH]3)cc2)Cc2ccccn2)cc1,–
inactive,> 100,–,O=S(=O)(c1ccc(Cl)cc1)N(Cc1ccc(-c2nnn[nH]2)cc1)Cc1cccc(Cl)c1,–
inactive,> 100,–,N#Cc1ccc(S(=O)(=O)N(Cc2ccc(-c3nnn[nH]3)c(F)c2)Cc2ccccc2F)cc1,clearance [14]: 28.3 mL/min/kg; Vd [15]: 1 L/kg; half-life [16]: 60 min; microsomal CLint [17]: 17 µL/min/mg; bioavailability [18]: 83%; Fraction of Liver Blood Flow (Mus musculus): 30%
inactive,–,20,O=C(O)c1ccc(CN(Cc2ccccc2)S(=O)(=O)c2ccc(Cl)cc2)cc1,microsomal CLint [3]: < 10 µL/min/mg
inactive,< 10,1260,O=C(NC1(c2ccccc2)CC1)c1ccc(CN(Cc2ccccn2)S(=O)(=O)c2ccc(Cl)cc2)cc1,microsomal CLint [3]: 257 µL/min/mg
inactive,–,–,O=C(O)c1ccc(CN(Cc2ccccn2)S(=O)(=O)c2ccc(Cl)cc2)cc1F,–
inactive,–,< 10,O=C(O)c1ccc(CN(Cc2ccccc2F)S(=O)(=O)c2ccc(Cl)cc2)cc1F,–
